Reference: ChEMBL document CHEMBL3734757, “Discovery of novel quinoline-based mTOR inhibitors via introducing intra-molecular hydrogen bonding scaffold (iMHBS): The design, synthesis and biological evaluation” (Bioorg Med Chem, 2015)
pIC50: −log10 of the molar value. Calls of active or inactive are those of the source. The calls are words filed in the database; no cut-off is given here.

What was measured:
[1] = tested on: MCF7; assay: Inhibition of mTORC2 in human MCF7 cells assessed as downregulation of pAKT(Ser473) at 0.1 uM after 2 hrs by Western blot analysis
[2] = molecular target: T1, Phosphatidylinositol 4,5-bisphosphate 3-kinase catalytic subunit alpha isoform (Homo sapiens, UniProt P42336); assay: Inhibition of PI3Kalpha (unknown origin) after 1 hr by Kinase-Glo Luminescent assay
[3] = molecular target: Serine/threonine-protein kinase mTOR (Homo sapiens, UniProt P42345); assay: Inhibition of mTOR (unknown origin) using ULight-4E-BP1 peptide as substrate after 1 hr by lance ultra assay
[4] = tested on: MCF7; assay: Inhibition of mTORC1/2 in human MCF7 cells assessed as downregulation of pAKT(Ser473) and pS6(Ser235) at 0.5 uM after 2 hrs by Western blot analysis; type: cell-based
[5] = cells; settings: Homo sapiens, HCT-116, 72 h
[6] = tested on: MCF7; assay: cells; settings: Homo sapiens, MCF7, 72 h
[7] = molecular target: T2, Phosphatidylinositol 4,5-bisphosphate 3-kinase catalytic subunit delta isoform (Homo sapiens, UniProt O00329); assay: Inhibition of PI3Kdelta (unknown origin) after 1 hr by ADP-Glo Luminescent assay
T2 sequence (O00329 whole entry): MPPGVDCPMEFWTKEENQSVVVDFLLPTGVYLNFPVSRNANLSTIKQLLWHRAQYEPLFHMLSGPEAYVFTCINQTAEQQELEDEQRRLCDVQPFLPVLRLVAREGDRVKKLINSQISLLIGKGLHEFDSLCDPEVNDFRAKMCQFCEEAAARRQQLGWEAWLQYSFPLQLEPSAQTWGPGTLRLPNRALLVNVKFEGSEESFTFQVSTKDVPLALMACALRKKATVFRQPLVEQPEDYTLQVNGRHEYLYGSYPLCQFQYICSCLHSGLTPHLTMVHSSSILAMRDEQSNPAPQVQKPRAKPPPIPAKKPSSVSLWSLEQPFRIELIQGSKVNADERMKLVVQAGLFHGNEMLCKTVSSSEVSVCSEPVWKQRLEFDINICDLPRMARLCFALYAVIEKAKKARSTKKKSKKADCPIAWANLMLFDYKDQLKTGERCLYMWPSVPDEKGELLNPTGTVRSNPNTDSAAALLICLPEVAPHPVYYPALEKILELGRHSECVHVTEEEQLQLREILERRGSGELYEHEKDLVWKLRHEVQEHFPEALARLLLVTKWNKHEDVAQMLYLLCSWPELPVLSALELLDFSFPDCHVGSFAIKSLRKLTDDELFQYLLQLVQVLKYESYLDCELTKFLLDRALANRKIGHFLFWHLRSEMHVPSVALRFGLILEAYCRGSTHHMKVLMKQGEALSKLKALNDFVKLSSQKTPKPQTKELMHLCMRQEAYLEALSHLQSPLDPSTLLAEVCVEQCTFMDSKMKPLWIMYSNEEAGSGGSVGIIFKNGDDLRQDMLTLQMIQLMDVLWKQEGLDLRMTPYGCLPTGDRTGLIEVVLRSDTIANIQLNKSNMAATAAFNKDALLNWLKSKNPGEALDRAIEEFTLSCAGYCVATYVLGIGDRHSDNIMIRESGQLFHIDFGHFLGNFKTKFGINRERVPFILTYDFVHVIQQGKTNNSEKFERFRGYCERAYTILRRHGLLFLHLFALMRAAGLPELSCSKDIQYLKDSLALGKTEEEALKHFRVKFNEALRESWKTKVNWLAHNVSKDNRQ

[8] = molecular target: T3, Phosphatidylinositol 4,5-bisphosphate 3-kinase catalytic subunit beta isoform (Homo sapiens, UniProt P42338); assay: Inhibition of PI3Kbeta (unknown origin) after 1 hr by ADP-Glo Luminescent assay
Outline: (§1)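 Purchased PI3Kβ reaction run 1 h at room temperature. An aliquot was moved to a new plate and stopped with an equal volume of ADP-Glo reagent, equilibrated 40 min. Kinase detection reagent added, shaken 1 min, equilibrated 60 min, then luminescence read. Inhibition relative to DMSO (max) and no-enzyme (min) controls; IC50 from four-parameter Hill fit.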
Target sequence in this assay (P42338 whole entry, canonical isoform): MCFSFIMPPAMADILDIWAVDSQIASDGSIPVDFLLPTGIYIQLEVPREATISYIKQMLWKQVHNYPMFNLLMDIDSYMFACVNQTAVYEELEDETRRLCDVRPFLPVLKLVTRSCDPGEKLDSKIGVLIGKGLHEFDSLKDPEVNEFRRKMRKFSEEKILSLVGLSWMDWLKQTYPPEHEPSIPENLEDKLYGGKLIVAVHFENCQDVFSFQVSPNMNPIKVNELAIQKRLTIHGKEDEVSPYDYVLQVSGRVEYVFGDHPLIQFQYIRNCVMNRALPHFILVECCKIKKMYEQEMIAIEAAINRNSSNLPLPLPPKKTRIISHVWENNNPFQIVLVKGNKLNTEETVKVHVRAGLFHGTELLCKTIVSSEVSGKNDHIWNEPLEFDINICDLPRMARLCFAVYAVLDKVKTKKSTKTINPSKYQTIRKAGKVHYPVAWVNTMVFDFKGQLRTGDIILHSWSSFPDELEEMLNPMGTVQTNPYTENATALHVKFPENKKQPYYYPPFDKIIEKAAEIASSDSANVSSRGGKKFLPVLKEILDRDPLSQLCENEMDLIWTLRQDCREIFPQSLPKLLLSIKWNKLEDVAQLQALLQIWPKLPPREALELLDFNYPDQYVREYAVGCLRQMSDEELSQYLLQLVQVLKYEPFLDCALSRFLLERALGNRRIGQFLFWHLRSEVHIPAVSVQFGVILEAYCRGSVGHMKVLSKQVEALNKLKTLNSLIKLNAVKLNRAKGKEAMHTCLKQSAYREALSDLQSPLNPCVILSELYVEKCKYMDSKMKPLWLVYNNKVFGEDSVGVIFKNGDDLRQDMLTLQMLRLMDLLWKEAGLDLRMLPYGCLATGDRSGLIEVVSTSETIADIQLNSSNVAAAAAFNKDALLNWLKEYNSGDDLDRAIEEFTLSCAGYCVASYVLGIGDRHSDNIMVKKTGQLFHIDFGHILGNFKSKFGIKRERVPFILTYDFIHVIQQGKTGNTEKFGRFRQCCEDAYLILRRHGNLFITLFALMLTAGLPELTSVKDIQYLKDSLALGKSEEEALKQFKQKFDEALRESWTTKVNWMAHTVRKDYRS

[9] = molecular target: T4, Phosphatidylinositol 4,5-bisphosphate 3-kinase catalytic subunit gamma isoform (Homo sapiens, UniProt P48736); assay: Inhibition of PI3Kgamma (unknown origin) after 1 hr by ADP-Glo Luminescent assay
Target sequence in this assay (P48736 whole entry, canonical isoform): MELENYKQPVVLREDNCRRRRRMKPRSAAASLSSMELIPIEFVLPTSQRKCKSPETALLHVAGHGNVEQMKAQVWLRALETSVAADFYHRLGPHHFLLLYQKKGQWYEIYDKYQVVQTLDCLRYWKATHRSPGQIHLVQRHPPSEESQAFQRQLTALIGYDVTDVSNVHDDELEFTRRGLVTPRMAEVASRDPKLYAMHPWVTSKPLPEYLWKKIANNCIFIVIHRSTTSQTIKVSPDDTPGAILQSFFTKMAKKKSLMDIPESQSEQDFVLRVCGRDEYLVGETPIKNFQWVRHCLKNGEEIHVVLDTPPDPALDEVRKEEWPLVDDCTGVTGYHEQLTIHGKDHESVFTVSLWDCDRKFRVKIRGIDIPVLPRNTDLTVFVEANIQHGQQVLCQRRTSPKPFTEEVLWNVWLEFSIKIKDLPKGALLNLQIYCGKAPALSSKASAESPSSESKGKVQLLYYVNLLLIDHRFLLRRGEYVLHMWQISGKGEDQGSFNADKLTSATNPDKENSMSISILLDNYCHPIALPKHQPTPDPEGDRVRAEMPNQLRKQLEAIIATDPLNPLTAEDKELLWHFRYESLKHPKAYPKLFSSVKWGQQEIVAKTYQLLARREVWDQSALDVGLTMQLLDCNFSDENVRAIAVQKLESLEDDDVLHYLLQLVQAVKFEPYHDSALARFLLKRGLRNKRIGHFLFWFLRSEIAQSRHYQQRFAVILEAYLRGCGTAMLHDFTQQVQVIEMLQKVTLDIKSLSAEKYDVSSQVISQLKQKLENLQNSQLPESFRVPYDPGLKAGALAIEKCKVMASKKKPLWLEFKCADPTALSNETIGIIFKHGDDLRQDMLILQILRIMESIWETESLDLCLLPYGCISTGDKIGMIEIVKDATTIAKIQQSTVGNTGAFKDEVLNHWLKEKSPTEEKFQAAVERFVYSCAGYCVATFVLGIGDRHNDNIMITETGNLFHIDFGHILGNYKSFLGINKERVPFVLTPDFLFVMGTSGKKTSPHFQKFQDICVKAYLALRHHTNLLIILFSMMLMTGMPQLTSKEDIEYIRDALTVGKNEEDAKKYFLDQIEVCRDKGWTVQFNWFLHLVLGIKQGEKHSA

[10] = cells; settings: Homo sapiens, PC-3, 72 h
[11] = molecular target: T1, Phosphatidylinositol 4,5-bisphosphate 3-kinase catalytic subunit alpha isoform; assay: Inhibition of PI3Kalpha (unknown origin) at 1 uM after 1 hr by Kinase-Glo Luminescent assay
Outline: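 Purchased PI3Kα in buffer of 50 mM HEPES pH 7.5, 3 mM MgCl2, 1 mM EDTA, 100 mM NaCl, 0.03% CHAPS, 2 mM DTT; substrate PIP2 plus ATP. Reaction 1 h at room temperature, stopped with Kinase-Glo reagent, 15 min equilibration, luminescence read. Percent inhibition from no-enzyme and DMSO controls; IC50 from four-parameter Hill fit.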

[12] = molecular target: T3, Phosphatidylinositol 4,5-bisphosphate 3-kinase catalytic subunit beta isoform; assay: Inhibition of PI3Kbeta (unknown origin) at 1 uM after 1 hr by ADP-Glo Luminescent assay
Outline: as §1
Target sequence in this assay (P42338 whole entry, looked up, canonical isoform): as the sequence (P42338 whole entry, canonical isoform) above

[13] = molecular target: T4, Phosphatidylinositol 4,5-bisphosphate 3-kinase catalytic subunit gamma isoform; assay: Inhibition of PI3Kgamma (unknown origin) at 1 uM after 1 hr by ADP-Glo Luminescent assay
Target sequence in this assay (P48736 whole entry, looked up, canonical isoform): as the sequence (P48736 whole entry, canonical isoform) above

[14] = tested on: MCF7; assay: Inhibition of mTORC2 in human MCF7 cells assessed as downregulation of pAKT(Ser473) at 0.5 uM after 2 hrs by Western blot analysis; type: cell-based
[15] = molecular target: mTORC1 (Homo sapiens) (UniProt P42345+Q8N122+Q9BVC4); settings: MCF7, 0.5 uM
[16] = Metabolic stability in simulated intestinal fluid after 45 mins; type: ADME; settings: simulated gi fluid, 0.75 h
[17] = Metabolic stability in human liver microsomes after 60 mins; type: ADME; settings: read-out: Stability
[18] = Metabolic stability in simulated gastric fluid after 45 mins; type: ADME; settings: simulated gi fluid, 0.75 h
[19] = Metabolic stability in human liver microsomes after 30 mins; type: ADME; settings: read-out: Stability
[20] = molecular target: T5, Phosphatidylinositol 4,5-bisphosphate 3-kinase catalytic subunit delta isoform (Homo sapiens) (UniProt O00329); assay: Inhibition of PI3Kdelta (unknown origin) at 1 uM after 1 hr by ADP-Glo Luminescent assay
T5 sequence (whole entry): T2 sequence (O00329 whole entry)

[21] = Metabolic stability in rat liver microsomes after 30 mins; type: ADME; settings: read-out: Stability

T1 sequence (P42336 whole entry, canonical isoform): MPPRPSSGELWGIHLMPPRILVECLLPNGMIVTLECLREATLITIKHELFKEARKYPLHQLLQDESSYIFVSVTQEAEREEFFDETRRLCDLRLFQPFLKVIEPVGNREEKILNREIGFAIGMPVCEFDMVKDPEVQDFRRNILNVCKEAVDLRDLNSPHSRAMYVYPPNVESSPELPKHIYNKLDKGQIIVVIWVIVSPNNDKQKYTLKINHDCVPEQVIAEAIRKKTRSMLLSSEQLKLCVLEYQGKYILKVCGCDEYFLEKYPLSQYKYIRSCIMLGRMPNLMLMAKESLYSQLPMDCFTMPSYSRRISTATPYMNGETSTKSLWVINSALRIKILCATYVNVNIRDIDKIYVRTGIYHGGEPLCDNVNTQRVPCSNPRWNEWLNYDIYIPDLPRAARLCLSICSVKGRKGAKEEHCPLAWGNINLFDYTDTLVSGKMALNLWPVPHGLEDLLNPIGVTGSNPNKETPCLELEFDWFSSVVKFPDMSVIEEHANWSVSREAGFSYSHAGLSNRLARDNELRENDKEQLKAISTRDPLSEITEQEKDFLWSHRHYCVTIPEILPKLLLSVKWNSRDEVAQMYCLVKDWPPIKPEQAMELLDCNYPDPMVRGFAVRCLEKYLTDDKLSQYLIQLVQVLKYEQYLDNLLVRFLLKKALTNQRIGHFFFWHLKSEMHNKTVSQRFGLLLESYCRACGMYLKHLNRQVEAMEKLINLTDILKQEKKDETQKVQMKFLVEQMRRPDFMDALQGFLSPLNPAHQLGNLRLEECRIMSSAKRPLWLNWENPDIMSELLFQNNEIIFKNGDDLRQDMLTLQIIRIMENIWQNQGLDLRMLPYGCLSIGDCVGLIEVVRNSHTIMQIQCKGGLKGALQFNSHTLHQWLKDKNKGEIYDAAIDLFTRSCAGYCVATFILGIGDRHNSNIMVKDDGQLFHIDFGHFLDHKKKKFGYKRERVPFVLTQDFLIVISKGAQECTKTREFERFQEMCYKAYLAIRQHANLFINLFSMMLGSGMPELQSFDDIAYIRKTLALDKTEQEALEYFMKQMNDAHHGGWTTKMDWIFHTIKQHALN
Sequence of mTORC1 (Homo sapiens) (Q8N122 whole entry, looked up, other chains not shown): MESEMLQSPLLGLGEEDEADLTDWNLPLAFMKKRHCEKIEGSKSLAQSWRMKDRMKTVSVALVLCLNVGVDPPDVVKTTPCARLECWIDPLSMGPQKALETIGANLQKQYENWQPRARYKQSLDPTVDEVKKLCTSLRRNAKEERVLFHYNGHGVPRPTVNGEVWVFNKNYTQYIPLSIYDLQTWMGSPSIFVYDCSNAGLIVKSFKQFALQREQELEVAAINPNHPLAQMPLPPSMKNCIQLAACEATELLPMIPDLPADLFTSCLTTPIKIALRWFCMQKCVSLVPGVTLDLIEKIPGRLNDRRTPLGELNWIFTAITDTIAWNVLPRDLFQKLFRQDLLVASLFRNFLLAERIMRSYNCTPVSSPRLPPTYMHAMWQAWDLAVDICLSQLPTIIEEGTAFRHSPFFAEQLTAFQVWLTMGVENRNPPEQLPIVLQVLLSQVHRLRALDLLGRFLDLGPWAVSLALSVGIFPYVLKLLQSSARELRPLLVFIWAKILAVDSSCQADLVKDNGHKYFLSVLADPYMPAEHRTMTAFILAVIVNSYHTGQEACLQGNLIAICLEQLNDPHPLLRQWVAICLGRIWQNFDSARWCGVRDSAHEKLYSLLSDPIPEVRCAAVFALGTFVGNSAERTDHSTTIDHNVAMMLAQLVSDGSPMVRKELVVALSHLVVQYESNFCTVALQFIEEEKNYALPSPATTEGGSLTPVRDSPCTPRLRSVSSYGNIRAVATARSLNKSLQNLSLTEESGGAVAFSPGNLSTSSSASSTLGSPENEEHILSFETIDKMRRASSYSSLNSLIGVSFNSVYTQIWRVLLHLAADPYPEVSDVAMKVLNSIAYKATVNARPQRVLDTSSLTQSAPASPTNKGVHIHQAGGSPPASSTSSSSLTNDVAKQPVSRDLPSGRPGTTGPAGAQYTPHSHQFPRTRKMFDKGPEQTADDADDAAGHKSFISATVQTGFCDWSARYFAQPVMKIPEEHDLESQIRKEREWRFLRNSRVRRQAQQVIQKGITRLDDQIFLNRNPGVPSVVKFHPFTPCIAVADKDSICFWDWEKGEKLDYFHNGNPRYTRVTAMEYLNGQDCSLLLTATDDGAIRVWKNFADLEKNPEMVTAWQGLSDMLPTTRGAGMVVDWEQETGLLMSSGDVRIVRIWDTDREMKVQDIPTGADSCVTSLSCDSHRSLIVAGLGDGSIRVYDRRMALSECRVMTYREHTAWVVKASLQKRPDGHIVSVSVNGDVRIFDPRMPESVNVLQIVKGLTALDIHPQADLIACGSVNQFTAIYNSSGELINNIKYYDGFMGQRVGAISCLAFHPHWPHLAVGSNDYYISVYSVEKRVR
Sequence of mTORC1 (Homo sapiens) (Q9BVC4 whole entry, looked up, other chains not shown): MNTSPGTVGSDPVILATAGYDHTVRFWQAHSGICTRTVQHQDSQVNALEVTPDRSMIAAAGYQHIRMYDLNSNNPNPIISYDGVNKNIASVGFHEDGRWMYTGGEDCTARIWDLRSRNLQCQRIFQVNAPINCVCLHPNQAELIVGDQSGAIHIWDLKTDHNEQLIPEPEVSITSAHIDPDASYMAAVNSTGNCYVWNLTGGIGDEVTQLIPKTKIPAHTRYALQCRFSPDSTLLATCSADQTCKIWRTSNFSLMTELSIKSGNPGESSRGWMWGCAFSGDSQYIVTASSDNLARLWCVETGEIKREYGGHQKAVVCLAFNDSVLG

Row | SMILES | pIC50 [5] | pIC50 [6] | pIC50 [10] | further results
1 | NC(=O)c1cnc2ccc(-c3cnc4ccccc4c3)cc2c1Nc1cccc(C(F)(F)F)c1 | 5.50 | 6.22 | 5.19 | –
2 | CC(C)(C#N)c1ccc(Nc2c(C(N)=O)cnc3ccc(-c4cnc5ccccc5c4)cc23)cc1 | 5.34 | 6.02 | 5.55 | pIC50 [3]: 7.48; inhibition [11]: 26.9%; inhibition [12]: 10.3%; inhibition [13]: -2.4%
3 | CO[C@H]1C[C@@H]2CC[C@@H](C)[C@@](O)(O2)C(=O)C(=O)N2CCCC[C@H]2C(=O)O[C@H]([C@H](C)C[C@@H]2CC[C@@H](O)[C@H](OC)C2)CC(=O)[C@H](C)/C=C(\C)[C@@H](O)[C@@H](OC)C(=O)[C@H](C)C[C@H](C)/C=C/C=C/C=C/1C | – | – | – | inhibition [14]: inactive; inhibition [15]: Active
4 | CCC(=O)N1CCN(c2ccc(Nc3c(C(N)=O)cnc4ccc(-c5ccc(N)nc5)cc34)cc2C(F)(F)F)CC1 | 5.62 | 6.24 | 5.84 | –
5 | NC(=O)c1cnc2ccc(-c3ccc(N)nc3)cc2c1Nc1cccc(C(F)(F)F)c1 | 5.74 | 6.39 | 5.97 | –
6 | O=C(NC1CC1)c1cnc2ccc(-c3cnc4ccccc4c3)cc2c1Nc1ccc(N2CCNCC2)c(C(F)(F)F)c1 | – | – | – | pIC50 [3]: < 5.52
7 | CN1CCN(CC(=O)N2CCN(c3ccc(Nc4c(C(N)=O)cnc5ccc(-c6cnc7ccccc7c6)cc45)cc3C(F)(F)F)CC2)CC1 | 6.01 | 6.36 | 6.00 | –
8 | Cn1c(=O)n(-c2ccc(C(C)(C)C#N)cc2)c2c3cc(-c4cnc5ccccc5c4)ccc3ncc21 [DACTOLISIB] | 6.70 | 7.30 | 6.68 | –
9 | Cn1nccc1-c1ccc2ncc(C(N)=O)c(Nc3ccc(N4CCN(S(C)(=O)=O)CC4)c(C(F)(F)F)c3)c2c1 | 4.83 | 5.57 | 5.15 | –
10 | Cn1nccc1-c1ccc2ncc(C(N)=O)c(Nc3ccc(C(C)(C)C#N)cc3)c2c1 | 4.76 | 5.90 | < 4.30 | –
11 | COc1ccc(-c2ccc3ncc(C(N)=O)c(Nc4ccc(C(C)(C)C#N)cc4)c3c2)cn1 | 5.59 | 5.80 | 5.78 | –

Second part, led by results:

Row | pIC50 [5] | pIC50 [6] | pIC50 [10] | SMILES | further results
12 | 5.89 | 6.36 | 5.41 | CC(=O)N1CCN(c2ccc(Nc3c(C(N)=O)cnc4ccc(-c5cnc6ccccc6c5)cc34)cc2C(F)(F)F)CC1 | inhibition [1]: Active; pIC50 [2]: 5.61; pIC50 [3]: 7.51; inhibition [4]: Active; pIC50 [7]: < 5.30; pIC50 [8]: < 5.30; pIC50 [9]: 6.03
13 | 5.33 | 6.31 | 5.76 | CNC(=O)c1cnc2ccc(-c3ccc(N)nc3)cc2c1Nc1ccc(C(C)(C)C#N)cc1 | –
14 | 6.00 | 6.44 | 5.43 | CS(=O)(=O)N1CCN(c2ccc(Nc3c(C(N)=O)cnc4ccc(-c5cnc6ccccc6c5)cc34)cc2C(F)(F)F)CC1 | –
15 | 6.17 | 6.28 | 6.08 | CC(C)(C#N)c1ccc(Nc2c(C(N)=O)cnc3ccc(-c4ccc(N)nc4)cc23)cc1 | –
16 | 5.06 | 5.89 | 5.15 | CNC(=O)c1cnc2ccc(-c3cnc4ccccc4c3)cc2c1Nc1ccc(C(C)(C)C#N)cc1 | –
17 | 5.69 | 6.11 | 6.00 | COc1ccc(-c2ccc3ncc(C(N)=O)c(Nc4ccc(N5CCNCC5)c(C(F)(F)F)c4)c3c2)cn1 | –
18 | 6.34 | 6.62 | 6.21 | Cl.NC(=O)c1cnc2ccc(-c3cnc4ccccc4c3)cc2c1Nc1ccc(N2CCNCC2)c(C(F)(F)F)c1 | Stability [16]: Stable; remaining at 1 h [17]: 73%; Stability [18]: Stable; remaining at 0.5 h [19]: 80%; inhibition [11]: 32.3%; inhibition [20]: 16.7%; remaining at 0.5 h [21]: 50%; inhibition [12]: 1%; inhibition [13]: 6.7%
